Measurements as given in ChEMBL document CHEMBL3526008, “Identification of amiodarone metabolites in human bile by ultraperformance liquid chromatography/quadrupole time-of-flight mass spectrometry” (Drug Metab Dispos, 2011).

Experiments:
[1] = Drug level in human liver S9 fraction assessed as compound formation treated with 50 uM amiodarone for 60 mins by UPLC-Q/TOF mass spectrometry in presence of NADPH; format: ADME, subcellular; settings: s9, 1 h
Procedure, shortened: (§1)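 Pooled human liver S9 at 2.0 mg/ml protein in 100 mM potassium phosphate pH 7.4, 37°C. Amiodarone 50 μM (DMSO 0.1% final). 3 min preincubation, then started with 2.0 mM NADPH. Quenched at 60 min with equal volume of ice-cold acetonitrile. Controls lacked NADPH or substrate. Duplicates. Read-out by UPLC-Q/TOF MS and UPLC-UV.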

[2] = Retention time of the compound by UPLC-Q/TOF mass spectrometry; format: physicochemical
Procedure, shortened: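 UPLC on HSS T3 column (1.8 μm, 2.1 × 100 mm). Mobile phase 0.05% formic acid in water and in acetonitrile. Q/TOF detection in ES+ with leucine enkephalin lock mass.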

[3] = Drug level in arrhythmia patient bile treated with amiodarone at 200 mg/day, po for 7 days by UPLC-Q/TOF mass spectrometry; format: ADME, organism-based; settings: human, in vivo, 168 h
Procedure, shortened: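 Three arrhythmia patients (66-89 y, 1 male, 2 female) with T-tube drainage after hepatobiliary surgery. Bile collected from T-tube at 1-h intervals (about 10 ml) over 24 h, stored at -20°C. Glucuronides hydrolysed with β-glucuronidase in 1 M citrate pH 5.0, 37°C, 16 h. Profiled by UPLC-Q/TOF on HSS T3 column, formic acid/acetonitrile gradient, ES+, m/z 80–1000.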

Liver microsome = test: Drug level in human liver microsomes assessed as compound formation treated with 50 uM amiodarone for 60 mins by UPLC-Q/TOF mass spectrometry in presence of NADPH; format: ADME; settings: 1 h
Procedure, shortened: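 Pooled human liver microsomes at 1.0 mg/ml protein in 100 mM potassium phosphate pH 7.4, 37°C. Amiodarone 50 μM (DMSO 0.1% final). 3 min preincubation, then started with 2.0 mM NADPH. Stopped at 60 min with equal volume of ice-cold acetonitrile. Controls lacked NADPH or substrate. Duplicates. Analysed by UPLC-Q/TOF MS.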

[4] = Drug level in human liver S9 fraction assessed as alcohol dehydrogenase-mediated compound formation treated with 50 uM amiodarone for 60 mins by UPLC-Q/TOF mass spectrometry in presence of NADPH; format: ADME, subcellular; settings: s9, 1 h
Procedure, shortened: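 Human liver S9 (2.0 mg/ml) in 100 mM potassium phosphate pH 7.4 at 37°C. Preincubated 10 min with or without 5 μM 4-methylpyrazole (final), then 50 μM amiodarone added. Incubated 60 min with 2.0 mM NADPH. Carboxylic acid metabolite compared by LC/MS between incubations with and without 4-MP. Duplicates.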

[5] = Drug level in human liver S9 fraction assessed as compound formation treated with 50 uM amiodarone for 60 mins by LC-UV analysis in presence of NADPH; format: ADME, subcellular; settings: s9, 1 h; procedure, shortened: as §1

Structure (SMILES) | Drug metabolism [1] | Retention_time [2] | Drug metabolism (Liver microsome) | Drug metabolism [4] | Drug metabolism [5] | Drug metabolism [3]
CCCCc1oc2ccccc2c1C(=O)c1cc(I)c(O)c(I)c1 | metabolite_detected | 16.3 min | metabolite_detected | – | – | metabolite_detected
CCN(CC)CCOc1ccc(C(=O)c2c(CCCC(=O)O)oc3ccccc23)cc1I | metabolite_detected | 13.3 min | – | – | – | metabolite_detected
CCN(CC)CCOc1c(I)cc(C(=O)c2c(CCC(C)O)oc3ccccc23)cc1I (stereo not drawn) | metabolite_detected | 14.5 min | metabolite_detected | – | – | metabolite_detected
CCNCCOc1c(I)cc(C(=O)c2c(CCCC(=O)O)oc3ccccc23)cc1I | metabolite_detected | 13.4 min | – | – | – | metabolite_detected
CCCCc1oc2ccccc2c1C(=O)c1cc(I)c(OCCNCC)c(I)c1 [DESETHYLAMIODARONE] | metabolite_detected | 17 min | metabolite_detected | – | metabolite_detected | metabolite_detected

More lines, main results first:

Drug metabolism [1] | Retention_time [2] | Drug metabolism (Liver microsome) | Drug metabolism [4] | Drug metabolism [5] | Structure (SMILES) | Drug metabolism [3]
metabolite_detected | 14.3 min | metabolite_detected | – | – | CCN(CC)CCOc1c(I)cc(C(=O)c2c(CCCCO)oc3ccccc23)cc1I | metabolite_detected
metabolite_detected | 16.2 min | metabolite_detected | – | – | CCCCc1oc2ccccc2c1C(=O)c1ccc(OCCNCC)c(I)c1 | metabolite_detected
metabolite_detected | 15.5 min | metabolite_detected | – | – | CCCCc1oc2cc(O)ccc2c1C(=O)c1cc(I)c(OCCN(CC)CC)c(I)c1 | metabolite_detected
– | 14.2 min | – | metabolite_detected | – | CCN(CC)CCOc1c(I)cc(C(=O)c2c(CCCC(=O)O)oc3ccccc23)cc1I | metabolite_detected
metabolite_detected | 21.5 min | metabolite_detected | – | – | CCCCc1oc2ccccc2c1C(=O)c1cc(I)c(OCCO)c(I)c1 | metabolite_detected
